In brackets after ≈: the same amount, converted by molar mass. Activity calls are given as the source filed them. The rule behind the calls is not given here. A value given as a limit tells only on which side of the number the result lay.

The test system of one test is Aspergillus fumigatus. Briefly: Concentration required to inhibit growth of MF 4839 strain of Aspergillus fumigatus. The test is classed as functional. An outline of the steps:
(§1)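 Broth microdilution against a panel of clinically relevant fungal strains. Read-out was the minimum fungicidal concentration in μg/mL.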

A further test relates to Candida parapsilosis. Briefly: Concentration required to inhibit growth of MY 1010 strain of Candida parapsilosis. The test is classed as functional. Particulars: Lodderomyces parapsilosis. Summed up: as §1
In test [1] the test system is Candida albicans. In words: Concentration required to inhibit growth of MY 1055 strain of Candida albicans. The test is classed as functional. Summed up:
as §1

Test [2] concerns Candida albicans. In words: Concentration required to inhibit growth of MY 1750 strain of Candida albicans. The test is classed as functional. Summed up: as §1
Another test has as its system Candida tropicalis. In words: Concentration required to inhibit growth of MY 1012 strain of Candida tropicalis. The test is classed as functional. Summed up: as §1
Test [3] has as its system Cryptococcus neoformans. In words: Concentration required to inhibit growth of MY 1051 strain of Cryptococcus neoformans. Format: functional. Summed up: as §1
In test [4] the test system is Cryptococcus neoformans. In words: Concentration required to inhibit growth of MY 2061 strain of Cryptococcus neoformans. Format: functional. Summed up:
as §1

The subject of test [5] is HepG2. Briefly: Concentration required to inhibit cholesterol synthesis in Hep G2 cells. The test is classed as functional, cell-based. The settings on record: Homo sapiens. Summed up:
(§2)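 Hep G2 cells held 2 days in lipoprotein-depleted FBS to stimulate sterol synthesis, then given inhibitor in serum-free medium for 2 h. 15 μCi [5-3H]mevalonate (0.2 mCi/mmol) added for 1 h. Cells washed and saponified, and radioactivity counted by scintillation.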

Test [6] relates to HepG2. In words: Concentration required to inhibit cholesterol synthesis in Hep G2 cells relative to control (IC50 of L-694,599). Format: functional, Homo sapiens. An outline of the steps: as §2
For test [7], the system named is Mus musculus. In words: (§3) Tested for its ability to inhibit the incorporation of [5-3H]-mevalonolactone into cholesterol by in vivo mouse assay by peroral administration at a dose of 40 mg/kg. Format: functional. Particulars: route oral. Summed up: (§4)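 Female Swiss Webster mice (~25 g), six per group, dosed po by gavage with inhibitor suspended in 5% emulphor. 30 min later, 0.5 μCi/mouse [5-3H]mevalonolactone in saline given sc. Livers removed 30 min after that and saponified in KOH/EtOH overnight at 55 °C, then petroleum-ether extracted. Nonsaponifiable dpm counted. Compounds first tested at a single dose (typically 12 or 24 mg/kg).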

For a further test, the target named is T1, Squalene synthase (Rattus norvegicus, UniProt Q02769).
T1 sequence (Q02769 whole entry): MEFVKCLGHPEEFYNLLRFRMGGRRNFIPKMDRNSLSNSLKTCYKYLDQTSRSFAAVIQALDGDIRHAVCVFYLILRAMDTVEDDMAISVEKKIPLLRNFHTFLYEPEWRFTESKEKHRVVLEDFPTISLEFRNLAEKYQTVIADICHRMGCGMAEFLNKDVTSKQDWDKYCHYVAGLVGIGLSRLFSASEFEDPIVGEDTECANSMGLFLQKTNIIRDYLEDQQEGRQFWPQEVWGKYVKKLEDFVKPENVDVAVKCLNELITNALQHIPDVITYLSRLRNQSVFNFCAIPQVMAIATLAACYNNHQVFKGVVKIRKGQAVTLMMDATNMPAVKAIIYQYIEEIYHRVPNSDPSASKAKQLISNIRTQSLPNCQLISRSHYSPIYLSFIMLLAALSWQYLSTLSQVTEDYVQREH
In words: Tested for inhibition against squalene synthase enzyme in rat liver.

In test [8] the target is T2, Squalene synthase (Rattus norvegicus) (UniProt Q02769).
T2 sequence (whole entry): T1 sequence (Q02769 whole entry)
In words: Concentration required to inhibit rat liver squalene synthase enzyme relative to control (L-694,599). An outline of the steps: (§5)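 Enzyme from rat liver. […] Inhibitors added in DMSO (0.3% final) as 3-fold serial dilutions, usually up to 30 ng/mL (about 40 nM). IC50 read from % inhibition vs log concentration.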

In another test the test system is Trichophyton benhamiae. In words: Concentration required to inhibit growth of MF 4864 strain of Trichophyton mentagrophytes. Format: functional, Arthroderma benhamiae. An outline of the steps: as §1
For test [9], the system named is squalene synthase (Saccharomyces cerevisiae). In words: Compound required to inhibit 50% activity of yeast squalene synthase enzyme relative to control (L-694,599).
Test [10] relates to Mus musculus. The description is as §3. Further details: dose 40 mg/kg, route oral. Format: ADME, organism-based. The settings on record: po. Summed up:
as §4

The target in test [11] is T2, Squalene synthase (Rattus norvegicus). In words: concentration required to inhibit rat liver squalene synthase enzyme relative to control (L-694,599). Summed up:
as §5

The test system of test [12] is Mus musculus. In words: Tested for its ability to inhibit the incorporation of [5-3H]-mevalonolactone into cholesterol by in vivo mouse assay by peroral administration at dose 100 mg/kg. Particulars: route oral. The test is classed as functional. Summed up:
as §4

Test [13] deals with Mus musculus. Briefly: Tested for its ability to inhibit the incorporation of [5-3H]-mevalonolactone into cholesterol by in vivo mouse assay by peroral administration not active at dose 40 mg/kg; NA = Not active. The test is classed as functional, organism-based. Further details: dose 40 mg/kg. An outline of the steps:
as §4

The target in test [14] is T3, Squalene synthase (Mus musculus) (UniProt P53798).
T3 sequence (whole entry): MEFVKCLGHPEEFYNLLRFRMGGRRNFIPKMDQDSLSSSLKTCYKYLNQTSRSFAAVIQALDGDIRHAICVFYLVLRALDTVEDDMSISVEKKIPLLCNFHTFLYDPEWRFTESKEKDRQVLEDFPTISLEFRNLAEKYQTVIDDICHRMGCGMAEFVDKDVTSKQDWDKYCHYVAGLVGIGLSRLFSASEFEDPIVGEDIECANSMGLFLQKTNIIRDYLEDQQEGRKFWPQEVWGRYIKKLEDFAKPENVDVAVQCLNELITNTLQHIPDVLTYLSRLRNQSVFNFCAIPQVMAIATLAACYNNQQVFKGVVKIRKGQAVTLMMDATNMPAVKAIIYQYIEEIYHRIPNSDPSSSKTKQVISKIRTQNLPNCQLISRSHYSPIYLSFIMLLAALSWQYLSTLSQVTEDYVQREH
Briefly: Tested for the effective dose required for the incorporation of [5-3H]-mevalonolactone into cholesterol by in vivo mouse assay by peroral administration. The test is classed as functional, organism-based. Summed up:
as §4

Test [15] relates to Mus musculus. Briefly: Tested for its ability to inhibit the incorporation of [5-3H]-mevalonolactone into cholesterol by in vivo mouse assay by peroral administration at a dose of 6 mg/kg. Format: functional. Particulars: route oral. An outline of the steps: as §4

Regarding `C=C(CCC12OC(C(=O)O)C(O)(C(=O)O)C(C(=O)O)(O1)[C@H](OC(=O)CCCCCCCCCCC)[C@H]2O)[C@@H](OC(C)=O)[C@H](C)Cc1ccccc1` (stereo partly drawn), the MFC against Aspergillus fumigatus was 8 µg/mL (≈ 11.1 µM); against Candida parapsilosis, 8 µg/mL (≈ 11.1 µM); in the test on Candida albicans [1] it was 4 µg/mL (≈ 5.55 µM); against Candida albicans [2] it was 8 µg/mL (≈ 11.1 µM); against Candida tropicalis, 8 µg/mL (≈ 11.1 µM); in the test with Cryptococcus neoformans [3], 2 µg/mL (≈ 2.77 µM). In addition, the MFC is 0.12 µg/mL (≈ 0.166 µM) against Cryptococcus neoformans [4] and 4 µg/mL (≈ 5.55 µM) against Trichophyton benhamiae. Moreover, the results for the IC50 in the test with HepG2 [5] and on Squalene synthase were 1.7 µM and 0.0008 µM, respectively. Besides, the Relative activity was 3.24 in the test with HepG2 [6], 0.29 in test [8] and 3.13 in test [9]. The same compound came in with an inhibition in vivo at 40 mg/kg with Mus musculus [7] of 20%.
Take `C=C(CCC12OC(C(=O)O)C(O)(C(=O)O)C(C(=O)O)(O1)[C@H](OC(=O)OCCCCCCCCCCCC)[C@H]2O)[C@@H](OC(C)=O)[C@H](C)Cc1ccccc1` (stereo partly drawn): the IC50 with HepG2 [5] was determined as 1.9 µM; against Squalene synthase, 0.00019 µM. Moreover, the Relative activity worked out at 4.36 in the test on HepG2 [6] and 0.47 in test [11]. In the test on Mus musculus [10], this compound displayed an inhibition at 40 mg/kg of 5%.
Consider `C=C(CCC12OC(C(=O)O)C(O)(C(=O)O)C(C(=O)O)(O1)[C@H](OC(=O)/C=C/[C@@H](C)C[C@@H](C)CC)[C@H]2O)[C@@H](OC(C)=O)[C@H](C)Cc1ccccc1` (stereo partly drawn) [ZARAGOZIC ACID A], for which the MFC in the test with Aspergillus fumigatus stood at 32 µg/mL (≈ 46.3 µM); against Candida parapsilosis it was 8 µg/mL (≈ 11.6 µM); with Candida albicans [1], 16 µg/mL (≈ 23.2 µM); against Candida albicans [2], 8 µg/mL (≈ 11.6 µM); against Candida tropicalis, 2 µg/mL (≈ 2.9 µM); in the test on Cryptococcus neoformans [3], 1 µg/mL (≈ 1.45 µM). The MFC against Cryptococcus neoformans [4] was found to be 1 µg/mL (≈ 1.45 µM); with Trichophyton benhamiae, 4 µg/mL (≈ 5.79 µM). Moreover, the midpoint of inhibition with HepG2 [5], the IC50, lay at 6 µM. In the test on Mus musculus [12], this compound displayed an inhibition in vivo at 100 mg/kg of 50%. Further, in the test on Mus musculus [13], the inhibition result is “inactive”.
With `C=C(CCC12OC(C(=O)O)C(O)(C(=O)O)C(C(=O)O)(O1)[C@H](O/C(S)=N/C(C)C)[C@H]2O)[C@@H](OC(C)=O)[C@H](C)Cc1ccccc1` (stereo partly drawn), in [14], the ED50 is > 6 mg/kg. In the test with Mus musculus [15], at 6 mg/kg the inhibition in vivo was 9%. Also, the Relative activity in test [11] worked out at 0.01.

Values taken from ChEMBL document CHEMBL1127414 (J Med Chem, 1994).
